Rows were chosen to be rich in hits. Some 3% of all compounds tested hit in one or more screens of this group.
MPTP inh: inhibitors of mitochondrial permeability transition pore; isolated mouse mitochondria, Ca2+ swelling absorbance, 30 min; inhibition, % at 10 µM; actives 1.4% (n = 360,000);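 active = inhibition of 50% or more, scaled per plate between neutral and stimulator controls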;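 note: 0% = DMSO wells given calcium and 100% = 1 mM EGTA wells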
hiPSC survival: increases survival of single human iPS cells | hiPSC single-cell survival, ATPlite luminescence; 100% = ROCK inhibitor wells, 0% = DMSO | survival enhancement, % at 20 µM | actives 0.044% (n = 360,000); in the data active = survival enhancement above about 18%;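 note: cells exposed to compounds for 16 hours before the ATP read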
Granule exo inh: lytic granule exocytosis inhibition; TALL-104 LAMP-1 surface exposure, flow cytometry; cells stimulated with thapsigargin and PMA; inhibition, % at 10 µM; actives 0.66% (n = 360,000);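 active = inhibition above about 55%, limit read from the data; inconclusive = no clear call, values can overlap the other calls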
beta cell repl: MIN6 beta-cell proliferation induction. MIN6 cells proliferation, ATPlite luminescence, 48 h; cells starved in 0.2% serum; 100% = growth in 10% serum. proliferation, % at 10 µM. actives 0.29% (n = 330,000). AID 2380;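 active = compounds whose signal lies at least 3.5 SD above the mean of all wells on their plate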;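 note: 0% = DMSO-treated cells in low-serum medium and 100% = 10% serum control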
Apaf1 inhib: inhibitors of human Apaf-1 apoptosome; O14727; inhibition, % at 20 µM; actives 0.71% (n = 330,000); reconstituted apoptosome caspase-3 activity, DEVD-Rh110 fluorescence; active = inhibition of at least 40% at 20 µM;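 note: plate controls were DMSO wells for no effect and DEVD-CHO caspase inhibitor wells for full effect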
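detection = Rh110 fluorescence intensity | test system = biochemical Apaf-1 apoptosome reconstitution | also added = cytochrome c and DEVD-Rh110 substrate | schedule = 30 min plus 50 min, RT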
UBC13 polyUb: human UBC13 polyubiquitination inhibition; AID 485273; inhibition, % at 20 µM; UBC13 polyubiquitin chain formation, TR-FRET; actives 0.47% (n = 330,000); in the data active = inhibition above about 45%, passing the limit was not always enough; inconclusive = no clear call, values can overlap the other calls
Target sequence (P61088 whole entry, looked up): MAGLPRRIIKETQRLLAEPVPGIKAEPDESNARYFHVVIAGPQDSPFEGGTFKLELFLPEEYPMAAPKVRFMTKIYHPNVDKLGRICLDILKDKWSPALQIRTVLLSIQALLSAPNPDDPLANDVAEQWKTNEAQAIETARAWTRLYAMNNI
Exocytosis CP01: blocks lytic granule exocytosis; shares compounds with Granule exo inh; TALL-104 cells, LAMP-1 externalization, flow cytometry; stimulated with PMA plus thapsigargin; inhibition, % at 10 µM; actives 11% (n = 1,500); AID 651954; in the data active = inhibition above about 60%;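 note: 0% = stimulated vehicle wells and 100% = unstimulated wells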
* marks the source's active call; other numbers are inactive results; ? = inconclusive; . = no result given.

SMILES | MPTP inh | hiPSC survival | Granule exo inh | beta cell repl | Apaf1 inhib | UBC13 polyUb | Exocytosis CP01
CC(=O)C1=C(O)C(=O)N(Cc2ccccc2)C1c1ccc([N+](=O)[O-])cc1 (stereo not drawn) | 0 | 0 | -12 | 0 | 4 | -7 | .
CCOc1ccccc1C(=O)NCC(=O)NNC(=O)c1cccs1 | -1 | 1 | 0 | -1 | -6 | 3 | .
CCOC(=O)C1CCN(Cc2cc(Cl)c3ccccc3c2O)CC1 | 0 | 1 | 78* | -4 | 27 | 9 | 0
O=P(c1ccccc1)(c1ccccc1)C(O)c1ccc(Br)cc1 (stereo not drawn) | 0 | 0 | 60* | 1 | 5 | -5 | -12
CN(c1ccccc1)S(=O)(=O)c1cccc(NC(=O)c2ccc3ncsc3c2)c1 | 23 | 0 | 67* | -4 | -1 | 2 | 8
CC1Sc2ccc(S(=O)(=O)N3CCC(C(=O)NCc4ccc(Cl)cc4)CC3)cc2NC1=O (stereo not drawn) | 0 | 0 | -1 | 0 | 15 | 5 | .
CCc1cc2cc(C)ccc2nc1SCC(=O)NC1CCCC1 | 2 | 0 | 92* | -3 | 15 | 18 | -4
CN(C)/C=C\C(=C/C(=O)C(F)(F)F)Nc1ccccc1Oc1ccccc1 | 0 | 0 | 77* | -5 | 17 | -13 | -2
COc1ccccc1NS(=O)(=O)c1cc(C(=O)N2CCN(C/C=C/c3ccccc3)CC2)ccc1C | 0 | 0 | 19 | -5 | 34 | 16 | .
CC1(c2nnc(Cc3ccccc3)o2)CC(c2cccnc2)=NO1 (stereo not drawn) | 0 | 8 | 68* | 2 | -1 | -1 | -14
CC1(C(=O)NS(=O)(=O)c2cccc(OC(F)F)c2)CCN1C(=O)c1ccccc1CCc1ccccc1 (stereo not drawn) | 2 | 6 | 3 | . | . | . | .
CCOC(=O)C1(CCOc2ccccc2)CCN(Cc2ccc(F)c(OC)c2)CC1 | 3 | 0 | 72* | -4 | 6 | 4 | -3
CCCOc1cccc(-c2nn(-c3ccccc3)cc2/C=C(\C#N)C(=O)NCCCn2ccnc2)c1 | 0 | -1 | 17 | 0 | 17 | 35 | .
c1ccc(CNc2c3ccccc3nc3ccccc23)cc1 | 1 | -1 | 61* | -6 | 3 | 1 | -4
Clc1cccc(Cl)c1C1Nc2cccc3cccc(c23)N1 | 1 | 0 | 85* | -4 | 25 | -26 | 46
O=C(O)Cn1c(=O)n(Cc2ccccc2)c2ccccc21 | 0 | 0 | 58* | -1 | 0 | -6 | -4
CCN(CC)CC(O)Cn1c(C)c(-c2ccccc2)c2cc([N+](=O)[O-])ccc21 (stereo not drawn) | -1 | -1 | 58* | -6 | 22 | 23 | 10
COc1ccc(C)cc1NC(=S)N1CC(C)OC(C)C1 (stereo not drawn) | -1 | 0 | 3 | -1 | 0 | 4 | .
Cc1ccc2nc(-c3ccc(NC(=O)CNC4CC4)cc3)sc2c1 | 2 | -2 | 74* | . | . | . | 28
COc1ccc(CCN2CCCC(CN(C)Cc3cc(OC)ccc3OC)C2)cc1 (stereo not drawn) | 3 | -1 | 72* | -5 | 4 | 5 | -14
COC(C/C=C/[C@H](O)[C@@H](C)OCc1ccccc1)OC | -2 | -2 | 96* | 0 | -16 | 5 | -5
Cc1cc(Br)cn2c(Cc3cccc(Cl)c3)c(-c3ccco3)nc12 | -2 | -1 | 56* | . | . | . | 22
CC(C)=CCc1c(O)c(CC=C(C)C)c2c(c1O)-c1cc(O)c(O)cc1CC2 | . | . | . | -6 | 19 | -8 | .
CCCCC(=O)Nc1nc(C)c(-c2csc(Nc3ccccc3OC)n2)s1 | 1 | 1 | 57* | -7 | -5 | -12 | -14
CCN(CC)C(=O)[C@H]1C[C@H](CC(=O)NC(C)(C)C)C(=O)N2CCc3c([nH]c4ccc(Cl)cc34)[C@]12C | 1 | 0 | -9 | . | 20 | . | .
CC(=O)Cc1nsc(NC(=O)c2ccc(COc3ccccc3C)o2)n1 | -1 | 2 | -12 | 0 | 9 | 4 | .
CCOc1ccccc1N=C1SCC(C)N1C(=O)C1CCN(c2ncnc3sc(C)c(C)c23)CC1 (stereo not drawn) | -2 | 0 | 1 | . | . | . | .
Cc1cccc2c1cnn2C(=O)CCC(=O)NCC(C)c1ccccc1 (stereo not drawn) | -1 | 1 | 0 | 2 | 0 | -2 | .
CCOc1cc(N2CCOCC2)c(OCC)cc1NC(=O)c1cc(S(=O)(=O)N2CCOCC2)ccc1C | 0 | 0 | -2 | -1 | 6 | 3 | .
